CYP2C19 activ = cytochrome P450 2C19 (human) activation; 96,000 tested, under 10 active; activation factor at 5 µM; recombinant CYP2C19, luciferin-H EGE luminescence; active compounds read high; 0 = fully inhibited enzyme, 1 = untreated enzyme; AID 1025; P33261;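 active = activation factor of at least 2 at 5 µM in the primary screen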
CYP2C9 act = activators of human CYP2C9 | recombinant CYP2C9, luciferin-H conversion, luminescence; active compounds read high; factor 1 = untreated enzyme, 0 = blocked | hit rate 1.4% among 96,000 | activation factor at 5 µM | P11712;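 active = activation factor of 2 or more for CYP2C9 at a 5 µM dose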
CYP2C19 inhib = blocks human cytochrome P450 2C19; P33261; CYP2C19 Supersomes, luciferin-H EGE luminescence, 30 min; inhibition, % at 5 µM; hit rate 21% among 96,000;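 active = CYP2C19 inhibition above a set limit at 5 µM in the primary screen, cut at about 50% in these data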
HIV Rev-RRE inh = disrupts HIV-1 Rev binding to RRE RNA | Rev peptide-RRE RNA binding, FRET | inhibition, % at 8 µM | hit rate 0.79% among 97,000 | AID 704;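 active = inhibition above the screen-wide mean plus 3 SD, cut at about 35% in these data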
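Assay system: Rev peptide and RRE RNA, both fluorescently labelled; times: 5 min preincubation and 15 min binding, 25 °C; detection: FRET, ex 480 nm, em 540 and 671 nm; read-out basis: % inhibition from 671/540 nm acceptor-to-donor ratio, scaled between controls; benchmarks: DMSO low control, neomycin B high control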
Cav32 inh = human Cav3.2 channel inhibition, primary screen; O95180; Cav3.2-expressing cells, Fluo-4 calcium fluorescence FDSS; active compounds read low; B-score at 10 µM; hit rate 4% among 100,000; AID 449739;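 active = single-dose well whose peak fluorescence ratio is a statistical outlier from its plate by either plate-standardised score or position-corrected B-score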
CYP2C9 inh = blocks human cytochrome P450 2C9 | P11712 | CYP2C9 Supersomes, luciferin-H conversion, luminescence | inhibition, % at 5 µM | hit rate 20% among 96,000;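 active = blocking of liver enzyme CYP2C9 beyond about 50% at 5 µM, limit read from the data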
Each line names hits and unclear results; the compound was inactive in the other large screens. This is a sample that favours compounds with a hit; in the whole collection about 27% have one here.

O=C1c2ccccc2C(=O)N1CC1c2ccccc2CCN1C(=O)N1CCOCC1 (stereo unspecified)	none
COc1ccc(C2C(C#N)=C(N)Oc3cc(C)n(Cc4ccco4)c(=O)c32)cc1 (stereo unspecified)	CYP2C9 inh 68
COc1ccccc1NS(=O)(=O)c1cc(C(=O)NCCN2CCOCC2)ccc1Cl	none
O=C(NCCc1ccccc1)c1cnc2sccn2c1=O	none (no result: CYP2C19 activ, CYP2C9 act, CYP2C19 inhib, HIV Rev-RRE inh, CYP2C9 inh)
Cc1ccc(S(=O)(=O)N2CCOCC2)cc1C(=O)OCC(=O)Nc1ccc2c(c1)OCO2	CYP2C9 inh 52.6
COc1ccccc1CNC(=O)C[n+]1ccccc1	none
C=CCn1c(SCC(=O)Nc2ccccc2CC)nnc1-c1ccncc1	CYP2C19 inhib 91.1
Cc1occc1C(=O)Nc1nccs1	none
COc1ccccc1C1C2=C(N=C3SCC(=O)N31)c1ccccc1CC2 (stereo unspecified)	none (no result: Cav32 inh)
Cc1ccc(OCCCSc2ncccn2)cc1C	none (no result: CYP2C19 activ, CYP2C9 act, CYP2C19 inhib, CYP2C9 inh)
COc1ccc(C(=O)Nc2ccc(F)cc2F)cc1OC	none
Cc1cccc(NC(=O)Nc2cccc(C#N)c2)n1	Cav32 inh -4.17 (no result: HIV Rev-RRE inh)
CCn1c(CNc2ccc(C)cc2)nnc1SCC(N)=O	none (no result: CYP2C19 activ, CYP2C9 act, CYP2C19 inhib, CYP2C9 inh)
COc1ccc2cc3[n+](cc2c1OC)CCc1cc2c(cc1-3)OCO2	none (no result: CYP2C19 activ, CYP2C9 act, CYP2C19 inhib, HIV Rev-RRE inh, CYP2C9 inh)
Cc1ccc(NC(=O)c2c(C)noc2C)cc1	none
O=C(COc1ccc(F)cc1Br)N1CCc2ccccc21	none
CCCCC(c1nnnn1Cc1ccco1)N1CCN(c2nc3ccccc3s2)CC1 (stereo unspecified)	CYP2C19 inhib 94.6, CYP2C9 inh 91.4
CCOc1c(CNCCNC(=O)c2nonc2N)cccc1OC	CYP2C19 inhib 74
COc1ccc(C2Nc3ccccc3C(=O)N2c2ccc(C)cc2)cc1Cn1cc([N+](=O)[O-])cn1 (stereo unspecified)	CYP2C9 inh 90
O=C(OCCN=C1NS(=O)(=O)c2ccccc21)c1ccccc1	CYP2C9 inh 85.4
CCCCOC(=O)CCn1[nH]c(=O)c2ccccc2c1=O	CYP2C19 inhib 84.5, CYP2C9 inh 91.6
COC(=O)C1=C(Nc2ccc(C)cc2)C=C(C)C(C(=O)OC)C1c1cccc(OC)c1 (stereo unspecified)	Cav32 inh -3.9 (no result: CYP2C19 activ, CYP2C9 act, CYP2C19 inhib, CYP2C9 inh)
Brc1ccc(-c2nc(-c3ccncc3)no2)o1	CYP2C19 inhib 91
CC(C)CCNC(=O)C(c1ccncc1)N(Cc1cccs1)C(=O)Cn1nnc(-c2ccc(F)cc2)n1 (stereo unspecified)	Cav32 inh -7.4 (no result: CYP2C19 activ, CYP2C9 act, CYP2C19 inhib, CYP2C9 inh)
COC(=O)[C@H](Cc1ccccc1)NC(=O)N1CCN(Cc2ccccc2)CC1	none
CC1CCc2nc(NC(=O)C3CCCO3)sc2C1 (stereo unspecified)	none
CCCCNC(=O)c1sc(=S)n2c1[nH]c(=O)c1ccccc12	CYP2C9 inh 94
Cc1cc(C)cc(N2CCCC2=O)c1	none (no result: CYP2C19 activ, CYP2C9 act, CYP2C19 inhib, CYP2C9 inh)
Cc1cccc(CCN2CCC(C(=O)c3ccc(NS(C)(=O)=O)cc3)CC2)n1	none (no result: CYP2C19 activ, CYP2C9 act, CYP2C19 inhib, HIV Rev-RRE inh, CYP2C9 inh)
CC1CCCN(C(=O)c2cc(F)c(F)cc2Cl)C1 (stereo unspecified)	none
COc1cccc(Cn2cnc3c(NS(=O)(=O)c4ccc(Cl)cc4Cl)c(C)c(C)cc32)c1	Cav32 inh -3.45
Cc1ccc(NC(=O)c2ccc(CNc3c(N4CCOCC4)c(=O)c3=O)cc2)cc1	none (no result: Cav32 inh)
Cc1nc2c(C(=O)NCCc3ccccc3)c[nH]n2c(=O)c1Cl	CYP2C9 inh 63.7
CCCCS/C(N)=N/N=C/c1ccccc1O	CYP2C19 inhib 87.7, CYP2C9 inh 82.4
Cc1ccc(C2=NN(S(C)(=O)=O)C(c3cccs3)C2)cc1 (stereo unspecified)	CYP2C19 inhib 99.3
C=CCn1c(SCC(=O)Nc2ccccc2C)nnc1-c1ccncc1	CYP2C19 inhib 74.4
Cc1csc2ncc(C(=O)NCc3ccco3)c(=O)n12	none (no result: CYP2C19 activ, CYP2C9 act, CYP2C19 inhib, CYP2C9 inh)
C[C@H]1C=C(C(=O)NC2CC2)O[C@@H](OCc2ccc(CO)cc2)C1	none (no result: CYP2C19 activ, CYP2C9 act, CYP2C19 inhib, HIV Rev-RRE inh, CYP2C9 inh)
CSc1nc(-c2ccco2)nn1C(=O)c1ccc(Cl)cc1	none (no result: Cav32 inh)
O=S(=O)(c1cnc[nH]1)N1CCCCCC1	none (no result: HIV Rev-RRE inh)
CC(=O)Nn1cc2c(c1-c1ccccc1)c(=O)n(C)c(=O)n2C	none

Screening results: PubChem, several laboratories
